Screens from PubChem BioAssay.
NPY-Y1 antag: antagonists of human neuropeptide Y receptor Y1 | HEK293-CNG Y1 cells, membrane potential fluorescence; NPY at EC95, then isoproterenol | AID 1040 | 200,000 compounds, 1% hits | inhibition, % at 3.6 µM | P25929;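 active = inhibition above the campaign mean inhibition of all tested compounds plus 3 SD, cut at about 20% in these data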
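Material: Y1- and CNG-channel-expressing HEK293 cells / Probe or stimulus: NPY 25 nM then isoproterenol 1 µM plus Ro 20-1724 25 µM / Doses: 3.6 µM single dose, DMSO 0.4% / Schedule: compound incubation 1 h at room temperature, readout 45 min post-stimulation / Signal: membrane potential fluorescence / Benchmarks: isoproterenol-only wells as full block versus NPY-plus-isoproterenol wells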
NPY-Y2 antag: blocks the human neuropeptide Y Y2 receptor; P49146; NPY-Y2 expressing cells, antagonist mode; AID 793; inhibition, % at 2.7 µM; 140,000 compounds, 0.99% hits; in the data active = inhibition above about 17%
NPY2 pot ag: human NPY-Y2 potentiation or agonism, primary screen; activation, % at 3.6 µM; cells expressing NPY-Y2, potentiator/agonist read-out; 220,000 compounds, 0.45% hits; in the data active = activation above about 27%;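 note: cells stimulated with NPY near EC25 plus isoproterenol at EC100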
KCC2 mod: KCC2 (human) Cl- transport modulation | B-score of Tl+ flux slope (higher = more flux/activation; lower = inhibition) at 10 µM | Q9H2X9 | AID 1456 | KCC2 cells, thallium flux FluoZin-2 fluorescence | 190,000 compounds, 2.2% hits;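 active = thallium flux slope and its plate-corrected score both differing from the plate sample mean at a set confidence after two filtering rounds, in either direction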;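 note: slope of fluorescence scaled to starting intensity during 10 to 20 s after thallium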
Furin inhibitor: inhibitors of human furin; P09958; 220,000 compounds, 0.061% hits; inhibition, % at 20 µM or 30 µM; purified furin, fluorogenic substrate cleavage; in the data active = inhibition above about 25%
NPY1 pot ag: potentiates or activates human NPY-Y1 receptor; AID 1304; activation, % at 3.6 µM; NPY-Y1 expressing cells, potentiator/agonist activation; P25929; 220,000 compounds, 0.37% hits; in the data active = activation above about 33%, passing the limit was not always enough;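 note: cells stimulated with NPY at EC10 then isoproterenol at EC100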
Large screens that a line does not name were inactive. Sampled rows, rich in hits. Any-hit rate of the full collection: about 3.7%.

CCCOC(=O)c1ccc(NC(=O)c2ccccc2OC)cc1	NPY-Y1 antag 21 (no result: NPY-Y2 antag)
CC(C)NCC(O)COc1ccc(CCOCC2CC2)cc1 (configuration not stated)	NPY2 pot ag 92, NPY1 pot ag 96
CCOC(=O)c1c(-c2ccccc2)csc1NC(=S)NC	KCC2 mod 36
c1ccc(-c2cn(-c3ccccc3)c3[n+]2CCS3)cc1	none (no result: NPY-Y2 antag)
c1ccc(Cn2ncc3c(N4CCCCC4)ncnc32)cc1	KCC2 mod -4.1
COc1ccccc1S(=O)(=O)Cc1ccc(C(=O)N2CCN(c3ccccn3)CC2)o1	none
O=C(NNC(=O)c1ccc2nonc2c1)Nc1ccc(Cl)cc1	none (no result: NPY-Y1 antag, NPY-Y2 antag)
Nc1ccc(-c2cc(-c3cccc(N)c3)nc(-c3ccccc3)n2)cc1	NPY2 pot ag 45.0, NPY1 pot ag 53.8
c1ccc(-c2nnc(CN3CCN(c4ccccc4)CC3)o2)cc1	none (no result: NPY-Y2 antag)
CC1CCN(c2ccccc2NC(=S)NC(=O)c2ccco2)CC1	NPY-Y1 antag 34.9, KCC2 mod 15.4
CC1SC2(NC1=O)C1CC3CC(C1)CC2C3 (configuration not stated)	none (no result: NPY-Y2 antag)
Cc1ccc(NC(=O)COc2ccccc2CNC(C)(C)CC(C)(C)C)cc1	NPY-Y1 antag 30, NPY-Y2 antag 25
COCc1nnc(NC(C)=O)s1	none (no result: NPY-Y2 antag)
Cc1ccc(Cn2ncc3c(N4CCN(c5ccccc5C)CC4)ncnc32)cc1	NPY-Y1 antag 27
O=C(Oc1ccc([N+](=O)[O-])cc1)c1cncc(Br)c1	none
Nc1nc(-c2ccc3c(c2)OCCO3)cs1	NPY-Y1 antag 20.4
Cc1cc(N=NC(=O)c2ccccc2O)c2ccccc2c1O	KCC2 mod -3.5 (no result: NPY-Y2 antag)
Cc1sc2ncnc(SCC(=O)N3c4ccccc4Sc4ccc(Cl)cc43)c2c1C	none
c1ccc2c(c1)oc1c(Nc3ccc4c(c3)OCO4)ncnc12	none (no result: KCC2 mod)
O=C(Nc1nnc(C2=COCCO2)o1)c1ccc(S(=O)(=O)N2CCOCC2)cc1	none (no result: NPY-Y2 antag)
CC1=NN(c2ccccc2)C(=O)C1C(=O)c1ccccc1 (configuration not stated)	none
NNC(=O)c1sccc1OCc1cccc(C(F)(F)F)c1	none (no result: NPY-Y2 antag, KCC2 mod)
COc1ccc2nc(/N=C/c3c(C)[nH]n(-c4ccc(C)cc4)c3=O)sc2c1	KCC2 mod 54
O=c1c2cc(Cl)ccc2[nH]c(=S)n1Cc1cccs1	KCC2 mod 19
CC1=NN(c2ccccc2)C(=O)C1C(=O)c1ccc(Cl)cc1 (configuration not stated)	KCC2 mod 7.8
O=C(CSc1nnc(-c2cccnc2)n1-c1ccc(SC(F)F)cc1)N1CCCc2ccccc21	NPY-Y2 antag 19
Cc1c(F)cccc1NS(=O)(=O)c1ccc2c(c1)c(=O)n(C)c(=O)n2C	none (no result: NPY-Y2 antag)
CCOC(=O)CSc1nc2c(sc(=S)n2Cc2ccco2)c(=O)n1-c1ccccc1	NPY-Y1 antag 60, NPY-Y2 antag 36 (no result: KCC2 mod)
Cc1c(Cl)c([N+](=O)[O-])nn1CC(=O)N1CCN(Cc2ccccc2)CC1	none (no result: NPY-Y2 antag)
COc1ccc(OC)c(-c2[nH]nc3c2C(c2ccco2)C(C#N)=C(N)O3)c1 (configuration not stated)	NPY-Y1 antag 48, NPY-Y2 antag 28
COc1ccc(/C=C(\C#N)C(=O)C(C)(C)n2cncn2)cc1	none (no result: NPY-Y2 antag)
CCOC(=O)C1CCCN(Cc2ccccc2OCC)C1 (configuration not stated)	none
CC(C)c1[nH]nc2c1C(c1cccc(OC(=O)N3CCOCC3)c1)C(C#N)=C(N)O2 (configuration not stated)	NPY-Y1 antag 131, NPY-Y2 antag 20
CC1(C)Cc2c(sc3c2c(N)nc(=S)n3Cc2ccccc2)CO1	none (no result: NPY-Y2 antag)
Cc1ccc(OCC(O)Cn2c(=N)n(Cc3ccccc3)c3ccccc32)cc1 (configuration not stated)	NPY-Y1 antag 23, NPY-Y2 antag 32 (no result: KCC2 mod)
CCCCOC(=O)c1ccc(NC(=O)c2ccccc2OC)cc1	none
S=c1[nH]nc(-c2cc3c(s2)-c2ccccc2CC3)o1	KCC2 mod 95
Cc1c(Cl)cccc1NC(=S)NCC(C)C	none
COc1ccccc1NC(=O)COc1ccc(Br)cc1CNC1CCCC1	NPY-Y1 antag 21 (no result: NPY-Y2 antag)
CC(=O)c1c(C)nc2ccc(Br)cc2c1-c1ccccc1	NPY-Y1 antag 22 (no result: NPY-Y2 antag)
O=C(NC(Cc1ccccc1)C(=O)O)/C(=C/c1ccccc1)NC(=O)c1cccc(Br)c1 (configuration not stated)	none (no result: NPY-Y2 antag)
CCOc1ccc(C(=O)NC(=S)Nc2ccccn2)cc1[N+](=O)[O-]	none
COc1ccc(Oc2c(Cl)cnn(-c3ccc(C)cc3)c2=O)cc1	none (no result: KCC2 mod)
COc1ccc(C(O)C(CN2CCOCC2)c2ccccc2)cc1F (configuration not stated)	none
COC(=O)CN1C(c2ccc(Cl)cc2)=Nc2ccc(Cl)cc2C1c1ccccc1 (configuration not stated)	NPY-Y1 antag 27, NPY-Y2 antag 19
CC(C)(C)NCC(O)COc1cccc2c1C[C@H](O)[C@H](O)C2 (some centres not stated)	NPY2 pot ag 102, NPY1 pot ag 118
COc1ccc(C(c2c[nH]c3ccccc23)c2c[nH]c3ccccc23)cc1O	NPY2 pot ag 39, NPY1 pot ag 32 (no result: KCC2 mod)
O/N=C/c1cc(Br)ccc1OCc1ccc(F)cc1	NPY-Y2 antag 18 (no result: KCC2 mod)
Cc1ccc(Cl)cc1N1CCN(C(=O)Cn2ccc3ccccc3c2=O)CC1	none (no result: KCC2 mod)
CCOC(=O)c1cnc2ccc(OCC)cc2c1N(C)Cc1ccccc1	NPY-Y1 antag 31, NPY-Y2 antag 35
O=[N+]([O-])c1ccc(-c2nc(-c3cccs3)c(-c3cccs3)[nH]2)cc1	NPY2 pot ag 45.4, NPY1 pot ag 44.2
Cc1noc(C)c1CSc1nc2ccccc2c(=O)n1-c1ccccc1	NPY-Y1 antag 24, NPY-Y2 antag 18
CC(OC(=O)c1ccncc1)C(=O)Nc1cc(S(=O)(=O)N2CCCCC2)ccc1Cl (configuration not stated)	none
Nc1nonc1C(=O)NCCNCc1cc(Br)ccc1OCc1ccccc1F	NPY-Y1 antag 44, NPY-Y2 antag 43
N#C/C(=N\Nc1ccc(F)cc1)C(=O)C1CC1	none (no result: NPY-Y1 antag, NPY-Y2 antag)
CCN1/C(=C/c2ccc3cc(C)ccc3[n+]2CC)Sc2ccccc21	none
C=CCn1c(SCc2cc(C(C)=O)ccc2OCC)nc2ccccc2c1=O	NPY-Y1 antag 27, NPY-Y2 antag 25
O=C(NCCc1ccccc1)C1CCCN(S(=O)(=O)c2cnc[nH]2)C1 (configuration not stated)	NPY2 pot ag 73 (no result: KCC2 mod)
CN(Cc1cn[nH]c1-c1cc2ccccc2o1)CC1CCOCC1	none (no result: NPY-Y2 antag)
Cn1cnnc1SCc1ccc(C(=O)N=Nc2c(O)n(Cc3ccc(Cl)cc3)c3ccccc23)cc1	NPY2 pot ag 46, NPY1 pot ag 47
Brc1ccc(-c2nnc3c4ccccc4nc(N4CCOCC4)n23)cc1	none (no result: KCC2 mod)
Cc1ccc2nc(NC(=O)c3cc(-c4ccco4)nc4ccccc34)sc2c1	NPY-Y1 antag 54, NPY-Y2 antag 56
